High-throughput results deposited in PubChem BioAssay by several laboratories.
A selection: hits, their analogues and other compounds. The true share with any hit is near 2.2%.
p97 ATPase inh – inhibitors of human p97 ATPase, primary screen, biochemical; inhibition, % at 8 µM; actives 0.42% (n = 220,000); Transitional endoplasmic reticulum ATPase (Homo sapiens), P55072; recombinant p97 ATPase, Kinase-Glo ATP luminescence, 3 h; in the data active = inhibition above about 15%;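 note: 0% = DMSO vehicle and 100% = wells lacking enzyme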
PKD1 inh – inhibitors of human PKD1 kinase, biochemical, fluorescence polarization. inhibition, % (concentration not given with the values). PKD1 kinase fluorescence polarization assay. actives 0.056% (n = 200,000). Serine/threonine-protein kinase D1 (Homo sapiens), Q15139. AID 797, 2007; in the data active = inhibition above about 50%
RBBP9 inh – human RBBP9 inhibitors, primary screen, biochemical, fluorescence polarization, FP-Rh probe, HTS; Serine hydrolase RBBP9 (Homo sapiens), O75884; AID 1515, 2009; inhibition, % at 7.94 µM; recombinant RBBP9; actives 0.2% (n = 220,000);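 active = inhibition above the campaign mean of all tested compounds plus 3 SD, cut at about 14% in these data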;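 note: plate controls were DMSO wells with RBBP9 for no effect and wells lacking RBBP9 protein for full effect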
Target sequence (O75884 whole entry, looked up): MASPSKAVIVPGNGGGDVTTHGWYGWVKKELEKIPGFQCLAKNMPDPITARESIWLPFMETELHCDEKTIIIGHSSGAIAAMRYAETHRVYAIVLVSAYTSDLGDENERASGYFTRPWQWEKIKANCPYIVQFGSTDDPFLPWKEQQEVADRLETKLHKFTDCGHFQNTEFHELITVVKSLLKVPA
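System: RBBP9 protein / Buffer or medium: Tris/NaCl buffer pH 8.0 with 0.1% Pluronic / Probe or stimulus: Serine-hydrolase probe FP-Rh, 375 nM pre-mixing / Dosing: 7.94 µM single dose, 0.794% DMSO / Times: enzyme-compound preincubation 30 min, then probe labeling 45 min, 25 °C / Technique: fluorescence polarization (mP), excitation 525 nm, emission 598 nm / Replication: singlicate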
Wee1 degr inh – Wee1 degradation inhibitors, primary screen, cell-based, HeLa, Wee1K328M-luciferase, luminescence. actives 1.2% (n = 220,000). reporter increase, % at 5 µM. HeLa Luc-Wee1K328M stability; 100% = proteasome inhibitor MG132 effect. AID 1321, 2008;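 active = activation above the mean of all tested compounds plus 3 SD, set per screening run, cut at about 8.8% in these data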;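 note: cells exposed to compound for 20 h before luminescence read; 0% = DMSO alone and 100% = MG132 at 30 µM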
Arbovirus inh – antivirals against arbovirus infection, primary screen, cell-based, full library, 10K replicate subset | inhibition, % at 10 µM | AID 1251, 2008 | actives 0.37% (n = 200,000) | arbovirus infection cell-based antiviral screen; in the data active = inhibition above about 30%
Redox H2O2 prof – compounds producing H2O2 with reducing agent – biochemical, NIH compound library profiling, artefact control for MLSCN library redox annotation, primary screen. activation, % at 10 µM. actives 0.03% (n = 200,000). DTT-dependent redox cycling H2O2, phenol red/HRP absorbance; 100% = 100 µM peroxide control, 0% = buffer;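 active = activation of at least 50% relative to the plate's high and low controls in the primary single-dose screen; inactive = activation below 50%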;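 note: compound incubated with DTT at 0.8 mM final as the reducing agent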
p97 confirm – p97 ATPase inhibitors, retest, confirmation, biochemical; shares compounds with p97 ATPase inh; recombinant p97 ATPase, Kinase-Glo ATP luminescence; actives 44% (n = 760); inhibition, % at 8 µM;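 active = percent inhibition of p97 ATPase above a set limit, the primary screen's mean plus 3 SD, cut at about 15% in these data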;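 note: 0% = DMSO wells and 100% = wells lacking p97 protein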
* hit, by the source's call; . = not tested or not shown.

SMILES	p97 ATPase inh	PKD1 inh	RBBP9 inh	Wee1 degr inh	Arbovirus inh	Redox H2O2 prof	p97 confirm
CCOC(=O)c1csc(NNC=O)n1	-2	-7	-2	-2	15	-1	.
COc1ccc(S(=O)(=O)Nc2nccs2)cc1OC	17*	9	0	1	3	-10	7
O=C(Nc1cccc(Cl)c1)c1ccc2c(c1)SC1=NS(=O)(=O)CCN12	4	4	0	-1	-3	0	.
O=C1CCCC/C1=C\Nc1ccc(O)cc1	21*	-3	10	0	-12	-2	7
O=C1CCCCC1C(O)c1ccc(Cl)cc1 (stereo unspecified)	3	.	-1	0	.	.	.
COCc1c(Br)c(C)nc(OCC(=O)N/N=C/c2cc(C)n(-c3ccc([N+](=O)[O-])cc3)c2C)c1C#N	10	-13	-6	2	3	0	.
CCOc1ccccc1N1CCN(C(=O)/C=C/c2cccc([N+](=O)[O-])c2)CC1	0	3	-3	-1	10	0	.
Nc1nnc(C(c2ccccc2)c2ccccc2)s1	0	9	-7	-1	-6	1	.
C/C(=N\Nc1nc2c(s1)CCCC2)c1ccccc1	-7	1	-3	0	-30	0	.
NC(N)=Nc1cc2ccccc2c2ccccc12	15*	.	-5	-1	.	.	10
O=C(NCc1ccc(C(=O)O)cc1)OCc1ccccc1	-1	4	-1	-4	7	0	.
O=C(NCC1CCCO1)c1ccc2c(c1)C(=O)N(C1CCCCC1)C2=O (stereo unspecified)	-4	-5	-6	-1	-3	1	.
OC(CNCCc1ccccc1)c1ccccc1 (stereo unspecified)	3	-2	-4	2	10	1	.
CCCN1CCC(NC(=S)Nc2cccc(Cl)c2Cl)CC1	1	6	-6	0	-4	0	.
O=c1cc(-c2ccccc2)oc2cc(OCc3ccccc3)cc(O)c12	-1	-7	-5	-1	-5	0	.
CCn1c2ccccc2c2cc(NC(=O)CSc3nnc(-c4cccc(C)c4)o3)ccc21	15*	0	-5	-1	-5	0	24*
Cc1ccccc1CN1C2=NCCN2c2ccccc21	-1	-1	-5	-2	0	0	.
COc1ccc(C2CC(=O)C=C(NNS(=O)(=O)c3ccc(C)cc3)C2)cc1 (stereo unspecified)	3	6	-1	-1	-6	1	.
CC(C)c1nc2sc3c(=O)[nH]cnc3c2c2c1CCCC2	16*	.	8	0	.	.	20*
COC(=O)c1sc(-c2ccc(Cl)cc2)cc1NC(=O)/C=C/C(=O)O	18*	.	-3	-1	.	.	18*
Cc1nonc1NC(=O)CSc1nc2ccccc2[nH]1	0	0	-6	-3	1	-2	.
CC(=O)Oc1cc2c3c(c1)/C(=C1/SC(=S)NC1=O)C(=O)N3C(C)(C)C=C2C	25*	.	5	0	.	.	45*
COc1cc(OC)c(OC)cc1/C=N/NC(=S)NCC1CCCO1 (stereo unspecified)	-2	1	-6	-1	-7	0	.
COc1ccc(Cl)cc1NC(=O)C/C(C)=N/NC(=O)Cc1ccccc1	15*	-9	-2	-3	-9	0	6
CC(=O)c1sc(C(C)(C)C)cc1NC(=O)/C=C/C(=O)O	15*	.	-10	-2	.	.	9
SMILES	p97 ATPase inh	PKD1 inh	RBBP9 inh	Wee1 degr inh	Arbovirus inh	Redox H2O2 prof	p97 confirm
CCOc1ccc(-c2cc(N3C(=O)Nc4ccccc4N3O)n[nH]2)cc1	17*	8	-6	-2	10	0	8
COc1ccc(N(CC(=O)N/N=C/c2cc(Br)c(C)o2)S(=O)(=O)c2ccc(NC(C)=O)cc2)cc1	15*	12	-9	0	-16	0	7
O=C(Cc1csc(-c2ccccc2)n1)NCc1cccs1	3	-8	-11	2	12	0	.
CCN(Cc1ccccc1)C(=O)CSc1nc(C)cc(=O)[nH]1	2	0	-8	-1	4	0	.
O=C(Oc1cccc(Nc2ncnc3ccccc23)c1)c1ccccc1Cl	16*	6	-25	5	-3	-1	25*
O=C(CSc1ccc(F)cc1)Nc1ccccc1Br	15*	5	3	2	-8	0	4
CC(=O)Nc1ccc(-c2cc(NC(C)=O)n(-c3ccccc3)n2)cc1	8	-4	9	-2	-2	2	.
COc1ccc(/C=C/C(=O)c2ccccc2)cc1Cn1nnc2ccccc21	9	-8	-9	1	-34	2	.
CC(=O)Nc1sc(N/N=C\c2ccc(O)cc2)nc1-c1cccs1	16*	.	-3	1	.	.	23*
CCOC(=O)NC(=O)CSc1nc2ccccc2[nH]1	16*	2	-9	-1	-1	0	6
Cc1ccccc1CN1C2=NCCCN2c2ccccc21	15*	-4	0	1	11	0	1
CCn1c2ccccc2c2cc(NC(=O)CSc3nccc(=O)[nH]3)ccc21	20*	-2	8	4	1	0	29*
NC1=NC2(CCCCC2)N(c2cccc(Cl)c2)C(N)=N1	25*	-4	9	0	-1	0	2
N#Cc1c(N2C(=O)Nc3ccccc3N2O)sc2c1CCCC2	-7	-6	-6	3	26	-1	.
O=C1C=C(Nc2ccccc2C(=O)O)c2ccccc2C1=O	23*	.	-1	-2	.	.	21*
CN(C)S(=O)(=O)c1cccc(C(=O)NCc2cccs2)c1	0	-8	-3	0	11	0	.
CCNc1nnc(-c2ccc(C)cc2)o1	1	-25	-5	0	-1	-1	.
CCn1c2ccccc2c2c3ncc4cccn4c3ccc21	15*	.	-11	0	.	.	13
O=C(Nc1ccc(Cl)cn1)C1C(c2ccccc2)C1(Cl)Cl (stereo unspecified)	17*	1	-5	1	-11	-1	23*
CC1CCN(CC(=O)NC(=O)NCc2ccccc2)CC1	-2	-4	-7	1	-2	0	.
O=C1COC(c2ccccc2)C2CCCCN12 (stereo unspecified)	2	2	-6	-1	-8	0	.
